ChEMBL document CHEMBL2150950, “Effect of 4-aryl-2-methyl-5-nitro-1,4-dihydropyridine-3-carboxylates on the guinea pig papillary muscle and isolated human vena saphena magna that is used for coronary artery bypass grafting” (2011)
Activity calls are given as the source filed them. The rule behind the calls is not given here.

Columns and labels:
[1] = Ionotropic effect in guinea pig ventricle papillary muscles assessed as lengthening of 10% repolarized cardiac action potential duration time at 10^-7 M by microelectrode technique relative to untreated control (reference value: 37 to 47 APD10 ms); format: functional, Cavia porcellus, Papillary muscle
[2] = Ionotropic effect in guinea pig ventricle papillary muscles assessed as lengthening of 25% repolarized cardiac action potential duration time at 10^-6 M by microelectrode technique relative to untreated control (reference value: 84 to 104 APD25 ms); format: functional, Cavia porcellus, Papillary muscle
[3] = Ionotropic effect in guinea pig ventricle papillary muscles assessed as lengthening of 50% repolarized cardiac action potential duration time at 10^-4 M by microelectrode technique relative to untreated control (reference value: 132 to 176 APD50 ms); format: functional, Cavia porcellus, Papillary muscle
[4] = Ionotropic effect in guinea pig ventricle papillary muscles assessed as lengthening of 25% repolarized cardiac action potential duration time at 10^-5 M by microelectrode technique relative to untreated control (reference value: 84 to 104 APD25 ms); format: functional, Cavia porcellus, Papillary muscle
[5] = Ionotropic effect in guinea pig right ventricle papillary muscles assessed as contraction force at 10^-6 M by force transduction assay relative to untreated control (reference value: 100%); format: functional, Cavia porcellus, Papillary muscle
[6] = Ionotropic effect in guinea pig right ventricle papillary muscles assessed as contraction force at 10^-7 M by force transduction assay relative to untreated control (reference value: 100%); format: functional, Cavia porcellus, Papillary muscle
[7] = Ionotropic effect in guinea pig ventricle papillary muscles assessed as lengthening of 90% repolarized cardiac action potential duration time at 10^-5 M by microelectrode technique relative to untreated control (reference value: 132 to 176 APD50 ms); format: functional, Cavia porcellus, Papillary muscle
[8] = Ionotropic effect in guinea pig ventricle papillary muscles assessed as lengthening of 25% repolarized cardiac action potential duration time at 10^-7 M by microelectrode technique relative to untreated control (reference value: 84 to 104 APD25 ms); format: functional, Cavia porcellus, Papillary muscle
[9] = Ionotropic effect in guinea pig ventricle papillary muscles assessed as lengthening of 50% repolarized cardiac action potential duration time at 10^-7 M by microelectrode technique relative to untreated control (reference value: 132 to 176 APD50 ms); format: functional, Cavia porcellus, Papillary muscle
[10] = Ionotropic effect in guinea pig ventricle papillary muscles assessed as lengthening of 50% repolarized cardiac action potential duration time at 10^-5 M by microelectrode technique relative to untreated control (reference value: 132 to 176 APD50 ms); format: functional, Cavia porcellus, Papillary muscle
[11] = Ionotropic effect in guinea pig ventricle papillary muscles assessed as lengthening of 10% repolarized cardiac action potential duration time at 10^-4 M by microelectrode technique relative to untreated control (reference value: 37 to 47 APD10 ms); format: functional, Cavia porcellus, Papillary muscle
[12] = Ionotropic effect in guinea pig ventricle papillary muscles assessed as lengthening of 10% repolarized cardiac action potential duration time at 10^-6 M by microelectrode technique relative to untreated control (reference value: 37 to 47 APD10 ms); format: functional, Cavia porcellus, Papillary muscle
[13] = Ionotropic effect in guinea pig ventricle papillary muscles assessed as lengthening of 25% repolarized cardiac action potential duration time at 10^-4 M by microelectrode technique relative to untreated control (reference value: 84 to 104 APD25 ms); format: functional, Cavia porcellus, Papillary muscle
[14] = Ionotropic effect in guinea pig ventricle papillary muscles assessed as lengthening of 90% repolarized cardiac action potential duration time at 10^-7 M by microelectrode technique relative to untreated control (reference value: 132 to 176 APD50 ms); format: functional, Cavia porcellus, Papillary muscle
[15] = Ionotropic effect in guinea pig right ventricle papillary muscles assessed as contraction force at 10^-5 M by force transduction assay relative to untreated control (reference value: 100%); format: functional, Cavia porcellus, Papillary muscle
[16] = Ionotropic effect in guinea pig ventricle papillary muscles assessed as lengthening of 50% repolarized cardiac action potential duration time at 10^-6 M by microelectrode technique relative to untreated control (reference value: 132 to 176 APD50 ms); format: functional, Cavia porcellus, Papillary muscle
[17] = Ionotropic effect in guinea pig right ventricle papillary muscles assessed as contraction force at 10^-4 M by force transduction assay relative to untreated control (reference value: 100%); format: functional, Cavia porcellus, Papillary muscle
[18] = Ionotropic effect in guinea pig ventricle papillary muscles assessed as lengthening of 90% repolarized cardiac action potential duration time at 10^-6 M by microelectrode technique relative to untreated control (reference value: 132 to 176 APD50 ms); format: functional, Cavia porcellus, Papillary muscle
[19] = Ionotropic effect in guinea pig ventricle papillary muscles assessed as lengthening of 90% repolarized cardiac action potential duration time at 10^-4 M by microelectrode technique relative to untreated control (reference value: 132 to 176 APD50 ms); format: functional, Cavia porcellus, Papillary muscle
[20] = Ionotropic effect in guinea pig ventricle papillary muscles assessed as lengthening of […] cardiac action potential duration time at 10^-5 M by microelectrode technique relative to untreated control (reference value: 37 to 47 […] ms); format: functional, Cavia porcellus, Papillary muscle
[21] = Vasodilatory activity in human vena saphena magna assessed as relaxation of phenylephrine-induced smooth muscle contraction at 10^-7 to 10^-4 M; format: functional
How it was run: (§1)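 Saphenous vein rings came from 37 CABG patients. They were bathed in Tyrode's solution (mM: NaCl 137, KCl 5.4, CaCl2 1.8, MgCl2 0.9, Tris HCl 10, glucose 5; pH 7.4), equilibrated 45–60 min and washed every 15 min. Rings were precontracted with 10^-4 M phenylephrine, then given cumulative test agent at 10^-7 to 10^-4 M. Isometric relaxation was recorded, as means ± SE.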

[22] = Vasodilatory activity in human vena saphena magna assessed as reduction in phenylephrine-induced smooth muscle contraction at 100 uM relative to baseline contraction; format: functional; set-up: scale not given: the % may be the effect or the level left; how it was run: as §1
[23] = Vasodilatory activity in human vena saphena magna assessed as reduction in phenylephrine-induced smooth muscle contraction at 0.1 uM; format: functional; set-up: scale not given: the % may be the effect or the level left; how it was run: as §1

Row | Compound | Time [1] [ms] | Time [2] [ms] | Time [3] [ms] | Time [4] [ms] | Activity [5] [%] | Activity [6] [%] | Time [7] [ms] | Time [8] [ms] | Time [9] [ms] | Time [10] [ms] | Time [11] [ms] | Time [12] [ms] | Time [13] [ms] | Time [14] [ms] | Activity [15] [%] | Time [16] [ms] | Activity [17] [%] | Time [18] [ms] | Time [19] [ms] | Time [20] [ms] | other results
1 | COC(=O)C1=C(C)NC(C)=C([N+](=O)[O-])C1c1ccccc1OC(F)F (stereo unspecified) | 51.3 | 110.3 | 148.5 | 110.8 | 112.6 | 114.4 | 175 | 101.7 | 144.8 | 147 | 53.8 | 54.5 | 109.2 | 178.3 | 108.3 | 149 | 111 | 178.3 | 176.7 | 55.3 | 
2 | COC(=O)C1=C(C)NC=C([N+](=O)[O-])C1c1ccccc1C(F)(F)F (stereo unspecified) | 40 | 91.4 | 156.5 | 103.2 | 98.5 | 101 | 175.5 | 92.5 | 138 | 149.8 | 47 | 38.5 | 111.3 | 171.5 | 103 | 140.5 | 97.8 | 172 | 184 | 44.7 | 
3 | CCCOCCOC(=O)C1=C(C)NC=C([N+](=O)[O-])C1c1ccc(C(F)(F)F)cc1 (stereo unspecified) | 35 | 96 | 158.7 | 103.3 | 83.7 | 89.5 | 188 | 91 | 136.6 | 161.2 | 38.2 | 36 | 101 | 166.7 | 81 | 149.6 | 73 | 180 | 189.6 | 37.5 | 
4 | CCOC(=O)C1=C(C)NC2=C(C(=O)OC2)C1c1ccccc1OC(F)F (stereo unspecified) |  |  |  |  |  |  |  |  |  |  |  |  |  |  |  |  |  |  |  |  | Activity [21]: Active; Activity [22]: 19%; Activity [23]: 50%
5 | COC(=O)C1=C(C)NC=C([N+](=O)[O-])C1c1ccccc1OC(F)F (stereo unspecified) | 36 | 93.7 | 178 | 111.6 | 73.5 | 78.85 | 217 | 90.6 | 153 | 177 | 39.5 | 35 | 112.6 | 190 | 90.3 | 161 | 92.8 | 202 | 220 | 39.5 | 
6 | COC(=O)C1=C(C)NC(C)=C([N+](=O)[O-])C1c1ccccc1C(F)(F)F (stereo unspecified) | 44.5 | 91 | 133.8 | 85.1 | 155 | 123 | 217 | 92.7 | 135.6 | 129 | 42.7 | 42 | 89 | 220 | 175 | 133.8 | 176 | 218.2 | 223.5 | 41 | Activity [21]: Active; Activity [22]: 19%; Activity [23]: 50%
